Data published in ChEMBL document CHEMBL2440084, “Design and bio-evaluation of indole derivatives as potent Kv1.5 inhibitors” (Bioorg Med Chem, 2013).

Columns and labels:
[1] = molecular target: T1, Potassium voltage-gated channel subfamily A member 5 (Homo sapiens, UniProt P22460); assay: Inhibition of human Kv1.5 channel expressed in HEK293 cells by whole cell patch clamp technique; format: cell-based
How it was run: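 HEK 293 cells stably expressing hKv1.5 were grown at 37 °C with 10% FBS and 0.2 mg/mL geneticin, trypsinized and used the same day. Whole-cell I_Kur was evoked by 500-ms steps to +60 mV from -80 mV at 0.1 Hz, at 25 °C. Compound was applied ≥5 min after current stabilized. IC50 came from cell-by-cell Hill fits, ≥3 cells per concentration, mean ± SD, n = 3.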

Homo sapiens = species on record: Homo sapiens; assay: Selectivity ratio of IC50 for human ERG channel to IC50 for human Kv1.5 channel
[2] = Effect on ventricular effective refractory period in right ventricle of Sprague-Dawley rat heart at 0.1 to 50 umol/L after 10 mins
[3] = molecular target: Voltage-gated inwardly rectifying potassium channel KCNH2 (Homo sapiens, UniProt Q12809); assay: Inhibition of human ERG channel expressed in CHO cells by whole cell patch clamp technique; format: cell-based
[4] = Inhibition of sodium channel in guinea pig ventricular myocytes by whole cell patch clamp technique; format: cell-based; conditions: Cavia porcellus, Ventricular myocyte
How it was run: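 Whole-cell I_Na was recorded in enzymatically isolated ventricular myocytes, using only quiescent, rod-shaped, striated cells, at 25 °C. Holding potential was -90 mV, with 30-ms pulses from -80 to +40 mV in 10-mV increments at 0.5 Hz. Compound was applied ≥5 min after current stabilized. IC50 came from cell-by-cell Hill fits, ≥3 cells per concentration, mean ± SD.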

HEK293 = assay: Selectivity ratio of IC50 for sodium channel in guinea pig ventricular myocytes to IC50 for human Kv1.5 channel expressed in HEK293 cells; format: cell-based
Rattus norvegicus = species on record: Rattus norvegicus; assay: Prolongation of atrial effective refractory period in left atrium of Sprague-Dawley rat heart after 10 mins; format: functional, tissue-based; conditions: Cardiac atrium
How it was run: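 Male SD rats (230 ± 30 g) were anesthetized with i.p. chloral hydrate. Left atrium and right ventricle were isolated into Krebs-Henseleit solution at pH 7.4, gassed with 95% O2/5% CO2. Compound was added cumulatively at 0.1, 1.0, 10 and 50 μmol/L, with 10 min equilibration each. ERP was recorded before and after compound. Values are mean ± SEM, n = 3, compared by Student's t test.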

[5] = molecular target: T1, Potassium voltage-gated channel subfamily A member 5; assay: Inhibition of human Kv1.5 channel expressed in HEK293 cells at 10 uM by whole cell patch clamp technique; format: cell-based

Sequence of Voltage-gated inwardly rectifying potassium channel KCNH2 (Q12809 whole entry): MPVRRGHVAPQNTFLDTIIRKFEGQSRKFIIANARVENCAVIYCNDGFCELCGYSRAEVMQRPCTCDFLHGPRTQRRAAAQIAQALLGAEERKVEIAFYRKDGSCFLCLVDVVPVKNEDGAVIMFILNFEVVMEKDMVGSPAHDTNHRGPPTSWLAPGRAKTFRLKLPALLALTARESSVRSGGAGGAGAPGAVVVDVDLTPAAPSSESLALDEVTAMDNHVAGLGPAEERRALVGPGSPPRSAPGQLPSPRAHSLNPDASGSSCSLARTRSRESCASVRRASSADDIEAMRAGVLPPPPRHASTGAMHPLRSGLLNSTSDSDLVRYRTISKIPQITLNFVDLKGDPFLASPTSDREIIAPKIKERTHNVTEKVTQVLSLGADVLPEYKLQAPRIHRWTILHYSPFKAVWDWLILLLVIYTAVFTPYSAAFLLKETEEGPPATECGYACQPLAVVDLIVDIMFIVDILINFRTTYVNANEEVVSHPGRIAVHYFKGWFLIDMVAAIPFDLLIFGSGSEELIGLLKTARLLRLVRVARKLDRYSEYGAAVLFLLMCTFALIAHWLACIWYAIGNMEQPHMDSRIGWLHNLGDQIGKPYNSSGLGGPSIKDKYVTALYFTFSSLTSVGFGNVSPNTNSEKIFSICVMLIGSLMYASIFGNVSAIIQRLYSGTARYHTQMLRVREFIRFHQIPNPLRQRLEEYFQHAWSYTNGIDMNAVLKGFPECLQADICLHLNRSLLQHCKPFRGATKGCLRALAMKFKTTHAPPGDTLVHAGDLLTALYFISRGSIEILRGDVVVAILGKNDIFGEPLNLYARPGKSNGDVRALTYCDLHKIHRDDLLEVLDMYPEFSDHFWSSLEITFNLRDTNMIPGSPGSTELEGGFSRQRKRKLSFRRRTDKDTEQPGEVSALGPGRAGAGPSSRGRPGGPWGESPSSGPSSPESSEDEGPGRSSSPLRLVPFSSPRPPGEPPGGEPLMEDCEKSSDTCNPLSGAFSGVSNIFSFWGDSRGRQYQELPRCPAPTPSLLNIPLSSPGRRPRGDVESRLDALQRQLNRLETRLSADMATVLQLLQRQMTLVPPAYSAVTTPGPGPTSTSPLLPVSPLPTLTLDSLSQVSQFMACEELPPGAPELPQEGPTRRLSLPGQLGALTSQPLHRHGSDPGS
T1 sequence (P22460 whole entry): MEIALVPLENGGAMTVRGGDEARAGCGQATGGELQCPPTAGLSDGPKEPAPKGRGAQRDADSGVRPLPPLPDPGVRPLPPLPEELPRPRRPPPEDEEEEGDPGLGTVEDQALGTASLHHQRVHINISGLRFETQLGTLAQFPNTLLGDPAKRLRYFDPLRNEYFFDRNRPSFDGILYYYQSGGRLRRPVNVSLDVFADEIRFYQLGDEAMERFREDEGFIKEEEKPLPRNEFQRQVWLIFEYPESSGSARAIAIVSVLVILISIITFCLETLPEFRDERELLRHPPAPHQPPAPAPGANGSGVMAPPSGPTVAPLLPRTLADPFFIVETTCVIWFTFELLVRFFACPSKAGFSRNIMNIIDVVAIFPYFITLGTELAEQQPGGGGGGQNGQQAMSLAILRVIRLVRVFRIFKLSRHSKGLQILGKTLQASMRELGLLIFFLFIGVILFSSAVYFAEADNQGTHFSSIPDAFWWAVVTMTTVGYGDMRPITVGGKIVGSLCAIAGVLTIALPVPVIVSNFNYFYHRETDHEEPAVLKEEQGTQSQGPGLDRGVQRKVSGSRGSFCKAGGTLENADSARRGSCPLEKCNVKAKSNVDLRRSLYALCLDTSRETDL

Compound | IC50 [1] [µM] | inhibition [1] | other results
CCCCOc1ccc(S(=O)(=O)NCCc2cn(CC(=O)Nc3ccc(OC)cc3)c3ccccc23)cc1 | 6.21 | Dose-dependent effect | –
COC(=O)C(Cc1c[nH]c2ccccc12)NS(=O)(=O)c1ccc(OC2CCCC2)cc1 (stereo not drawn) | 2.38 | Dose-dependent effect | –
COC(=O)C(Cc1c[nH]c2ccccc12)NS(=O)(=O)c1ccc(Br)cc1 (stereo not drawn) | 2.25 | Dose-dependent effect | –
Cc1ccc(S(=O)(=O)N/N=C/c2cn(CC(=O)Nc3ccc(C)c(C)c3)c3ccccc23)cc1 | 11.2 | Dose-dependent effect | –
COc1ccc2c(c1)c(/C=N/NS(=O)(=O)c1ccc(C)cc1)cn2CC(=O)Nc1ccccc1 | 3.73 | Dose-dependent effect | –
CCCCOc1ccc(S(=O)(=O)NCCc2c[nH]c3ccccc23)cc1 | 9.95 | Dose-dependent effect | Ratio IC50 (Homo sapiens): 0.32; IC50 [3]: 3.18 µM
COc1ccc(NC(=O)Cn2cc(/C=N/NS(=O)(=O)c3ccc(C)cc3)c3ccccc32)cc1 | 16.9 | Dose-dependent effect | –
Cc1ccc(S(=O)(=O)N/N=C/c2cn(CC(=O)Nc3cc(C)ccc3C)c3ccccc23)cc1 | 1.77 | Dose-dependent effect | –
COC(=O)C(Cc1c[nH]c2ccccc12)NS(=O)(=O)c1ccc(OCC(C)C)cc1 (stereo not drawn) | 3.56 | Dose-dependent effect | –
Cc1ccc(S(=O)(=O)N/N=C/c2cn(CC(=O)Nc3ccc(Cl)cc3)c3ccccc23)cc1 | 1.9 | Dose-dependent effect | –
COc1ccc2c(c1)c(/C=N/NS(=O)(=O)c1ccc(C)cc1)cn2CC(=O)Nc1ccc(F)cc1F | 2.18 | Dose-dependent effect | –
Cc1ccc(S(=O)(=O)N/N=C/c2cn(CC(=O)Nc3ccccc3Cl)c3ccccc23)cc1 | 0.74 | Dose-dependent effect | Ratio IC50 (Homo sapiens): 25.2; IC50 [3]: 18.7 µM
COC(=O)C(Cc1c[nH]c2ccccc12)NS(=O)(=O)c1ccc(OC)cc1 (stereo not drawn) | 5.45 | Dose-dependent effect | –
COC(=O)C(Cc1c[nH]c2ccccc12)NS(=O)(=O)c1ccc(C)cc1 (stereo not drawn) | 4.72 | Dose-dependent effect | –
CCCCOc1ccc(S(=O)(=O)NC(Cc2c[nH]c3ccccc23)C(=O)O)cc1 (stereo not drawn) | 65.4 | Dose-dependent effect | –
Cc1ccc(S(=O)(=O)N/N=C/c2cn(CC(=O)Nc3ccc(C)cc3C)c3ccccc23)cc1 | 24 | Dose-dependent effect | –
CCCCOc1ccc(S(=O)(=O)NCCc2cn(CC(=O)Nc3ccc(Cl)cc3)c3ccccc23)cc1 | 185 | Dose-dependent effect | –

Further molecules by falling IC50 [1], results first:

IC50 [1] [µM] | inhibition [1] | Compound | other results
110 | Dose-dependent effect | CCCCOc1ccc(S(=O)(=O)NC(Cc2ccccc2)C(=O)OC)cc1 (stereo not drawn) | –
38.7 | Dose-dependent effect | COc1ccc(NC(=O)Cn2cc(CCNS(=O)(=O)c3ccc(C)cc3)c3ccccc32)cc1 | –
12.9 | Dose-dependent effect | Cc1ccc(S(=O)(=O)NCCc2cn(CC(=O)Nc3ccc(Cl)cc3)c3ccccc23)cc1 | –
8.37 | Dose-dependent effect | CCCCOc1ccc(S(=O)(=O)NC(Cc2c[nH]c3ccccc23)C(=O)OC)cc1 (stereo not drawn) | inhibition [5]: 52%
6.45 | Dose-dependent effect | COC(=O)C(Cc1c[nH]c2ccccc12)NS(=O)(=O)c1ccc(F)cc1 (stereo not drawn) | –
3.93 | Dose-dependent effect | COC(=O)C(Cc1c[nH]c2ccccc12)NS(=O)(=O)c1ccc(OC(C)C)cc1 (stereo not drawn) | –
3.14 | Dose-dependent effect | COc1ccc(S(=O)(=O)NCCc2cn(CC(=O)Nc3ccc(Cl)cc3)c3ccccc23)cc1 | –
2.14 | Dose-dependent effect | CCC(=O)Oc1ccc(NC(=O)Cn2cc(/C=N/NS(=O)(=O)c3ccc(C)cc3)c3ccccc32)cc1 | –
1.72 | Dose-dependent effect | COc1ccc(NC(=O)Cn2cc(CCNS(=O)(=O)c3ccc(OC)cc3)c3ccccc32)cc1 | Ratio IC50 (Homo sapiens): 5.95; IC50 [3]: 10.2 µM
1.52 | Dose-dependent effect | Cc1ccc(S(=O)(=O)N/N=C/c2cn(CC(=O)Nc3ccc(OC(F)(F)F)cc3)c3ccccc23)cc1 | –
0.81 | Dose-dependent effect | Cc1ccc(S(=O)(=O)N/N=C/c2cn(CC(=O)Nc3ccccc3)c3ccccc23)cc1 | Ratio IC50 (Homo sapiens): 53.9; IC50 [3]: 43.6 µM; IC50 [4]: 78 µM; Ratio IC50 (HEK293): 96.3
0.51 | Dose-dependent effect | COc1ccc2c(c1)c(/C=N/NS(=O)(=O)c1ccc(C)cc1)cn2CC(=O)Nc1ccc(Cl)cc1 | Ratio IC50 (Homo sapiens): 820; Activity [2]: Non-toxic; IC50 [3]: 418 µM; IC50 [4]: 52.6 µM; Ratio IC50 (HEK293): 103; Activity (Rattus norvegicus): Dose-dependent effect
0.25 | Dose-dependent effect | Cc1ccc(S(=O)(=O)N/N=C/c2cn(CC(=O)Nc3ccc(F)cc3F)c3ccccc23)cc1 | Ratio IC50 (Homo sapiens): 172; Activity [2]: Non-toxic; IC50 [3]: 43 µM; IC50 [4]: 115 µM; Ratio IC50 (HEK293): 459; Activity (Rattus norvegicus): Dose-dependent effect
